Converted amounts (≈) assume the structure as drawn.
Key:
Pseudomonas aeruginosa [1] = experiment: Antibacterial activity against Pseudomonas aeruginosa N091 by broth microdilution method; type: functional
Summary of the method: (§1)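 Standard broth microdilution in cation-adjusted Mueller-Hinton broth (25 mg Ca2+ and 12.5 mg Mg2+ per liter), inoculum 4×10^5 CFU/ml, against P. aeruginosa PAO1 or its laboratory mutants with defined resistance mechanisms. MIC was the lowest concentration completely inhibiting […] growth in wells. Determinations were done in duplicate.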

Pseudomonas aeruginosa [2] = experiment: Antibacterial activity against beta-lactamase-overproducing Pseudomonas aeruginosa N043 by broth microdilution method; type: functional; summary of the method: as §1
Pseudomonas aeruginosa [3] = experiment: Antibacterial activity against OprD-deficient Pseudomonas aeruginosa MR08 by broth microdilution method; type: functional; summary of the method: as §1
Pseudomonas aeruginosa [4] = experiment: Antibacterial activity against Pseudomonas aeruginosa N092 expressing MexE-MexF-OprN gene and OprD mutant gene and harboring nfxC mutant gene by broth microdilution method
Pseudomonas aeruginosa [5] = experiment: Antibacterial activity against Pseudomonas aeruginosa COR6 expressing MexC-MexD-OprJ gene by broth microdilution method; type: functional; summary of the method: as §1
Pseudomonas aeruginosa [6] = experiment: Antibacterial activity against Pseudomonas aeruginosa PAO1 by broth microdilution method; type: functional; summary of the method: as §1
Pseudomonas aeruginosa [7] = experiment: Antibacterial activity against beta-lactamase-overproducing and OprD-deficient Pseudomonas aeruginosa N044 by broth microdilution method; type: functional; summary of the method: as §1
Pseudomonas aeruginosa [8] = experiment: Ratio of MIC for Pseudomonas aeruginosa N044 to MIC for Pseudomonas aeruginosa PAO1; type: functional
Summary of the method: (§2)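 MICs were measured for PAO1-derived resistance mutants and the parent PAO1 by broth microdilution in cation-adjusted Mueller-Hinton broth (25 mg/liter Ca2+, 12.5 mg/liter Mg2+), inoculum 4×10^5 CFU/ml, in duplicate. MIC was the lowest concentration with complete growth inhibition. The ratio is the mutant MIC divided by the PAO1 MIC.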

Pseudomonas aeruginosa [9] = experiment: Antibacterial activity against beta-lactamase and MexA-MexB-OprM-overproducing Pseudomonas aeruginosa N045 by broth microdilution method; type: functional
Summary of the method: (§3)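 Broth microdilution in cation-adjusted Mueller-Hinton broth (25 mg Ca2+ and 12.5 mg Mg2+ per liter), inoculum 4×10^5 CFU/ml. MIC was the lowest concentration completely inhibiting visible growth in wells. European clinical isolates were tested with S. aureus ATCC 29213 and P. aeruginosa ATCC 27853 as quality controls. PAO1-derived mutants were run in duplicate.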

Pseudomonas aeruginosa [10] = experiment: Antibacterial activity against MexA-MexB-OprM-overproducing and OprD-deficient Pseudomonas aeruginosa N041 by broth microdilution method; type: functional; summary of the method: as §1
Pseudomonas aeruginosa [11] = experiment: Ratio of MIC for Pseudomonas aeruginosa N041 to MIC for Pseudomonas aeruginosa PAO1; type: functional; summary of the method: as §2
Pseudomonas aeruginosa [12] = experiment: Ratio of MIC for Pseudomonas aeruginosa MR08 to MIC for Pseudomonas aeruginosa PAO1; type: functional; summary of the method: as §2
Pseudomonas aeruginosa [13] = experiment: Ratio of MIC for Pseudomonas aeruginosa N043 to MIC for Pseudomonas aeruginosa PAO1; type: functional; summary of the method: as §2
Pseudomonas aeruginosa [14] = experiment: Ratio of MIC for Pseudomonas aeruginosa N092 to MIC for Pseudomonas aeruginosa PAO1; type: functional; summary of the method: as §2
Pseudomonas aeruginosa [15] = experiment: Ratio of MIC for Pseudomonas aeruginosa N045 to MIC for Pseudomonas aeruginosa PAO1; type: functional; summary of the method: as §2
Pseudomonas aeruginosa [16] = experiment: Ratio of MIC for Pseudomonas aeruginosa OCR1 to MIC for Pseudomonas aeruginosa PAO1; type: functional; summary of the method: as §2
Pseudomonas aeruginosa [17] = experiment: Antibacterial activity against MexA-MexB-OprM-overproducing Pseudomonas aeruginosa OCR1 by broth microdilution method; type: functional; summary of the method: as §1
Pseudomonas aeruginosa [18] = experiment: Ratio of MIC for Pseudomonas aeruginosa COR6 to MIC for Pseudomonas aeruginosa PAO1; type: functional; summary of the method: as §2
Staphylococcus aureus [19] = experiment: Antibacterial activity against methicillin-resistant Staphylococcus aureus 123-1 expressing PBP 2a by broth microdilution method; type: functional
Summary of the method: (§4)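 Standard broth microdilution in cation-adjusted Mueller-Hinton broth (25 mg Ca2+ and 12.5 mg Mg2+ per liter), inoculum 4×10^5 CFU/ml. Isolates were 60 German MRSA clinical strains, and penicillinase-plasmid-cured MRSA 123-1 and 12386-1. QC strain was S. aureus ATCC 29213.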

Staphylococcus aureus [20] = experiment: Antibacterial activity against methicillin-resistant Staphylococcus aureus by broth microdilution method; type: functional; summary of the method: as §4
MecA [21] = biological target: T1, MecA (Staphylococcus aureus, UniProt Q7DHH4); experiment: Binding affinity to PBP2a in methicillin-resistant Staphylococcus aureus 123-1 by [14C]benzylpenicillin labelled competitive assay
T1 sequence (Q7DHH4 whole entry): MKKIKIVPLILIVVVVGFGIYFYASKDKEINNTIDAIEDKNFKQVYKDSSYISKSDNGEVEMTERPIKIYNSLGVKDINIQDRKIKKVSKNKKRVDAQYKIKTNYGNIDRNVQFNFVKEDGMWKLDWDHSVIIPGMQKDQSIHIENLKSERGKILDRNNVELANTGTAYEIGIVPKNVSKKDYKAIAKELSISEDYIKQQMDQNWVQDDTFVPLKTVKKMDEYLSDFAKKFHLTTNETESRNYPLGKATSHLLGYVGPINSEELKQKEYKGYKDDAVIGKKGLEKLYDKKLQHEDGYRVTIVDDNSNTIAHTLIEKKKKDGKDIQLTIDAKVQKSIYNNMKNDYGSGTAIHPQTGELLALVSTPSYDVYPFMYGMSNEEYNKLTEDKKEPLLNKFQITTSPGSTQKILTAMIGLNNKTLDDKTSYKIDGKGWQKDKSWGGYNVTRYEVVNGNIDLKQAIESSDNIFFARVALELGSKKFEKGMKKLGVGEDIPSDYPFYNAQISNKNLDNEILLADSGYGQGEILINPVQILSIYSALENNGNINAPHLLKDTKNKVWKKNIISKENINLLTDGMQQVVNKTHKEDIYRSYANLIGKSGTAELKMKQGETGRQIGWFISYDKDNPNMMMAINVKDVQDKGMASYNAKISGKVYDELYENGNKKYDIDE
Summary of the method: (§5)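 Competition against [14C]benzylpenicillin. Membranes came from penicillinase-plasmid-cured MRSA lysed with lysostaphin (100 μg/ml), DNase (1 μg/ml) and sonication in 50 mM sodium phosphate, 10 mM MgCl2, pH 7.0. They were collected at 5,000 × g for 10 min, then 100,000 × g for 60 min, at final 8 mg/ml protein. Compound was added for 30 min, then label for 30 min, at 37°C. IC50 for 50% label-binding inhibition to PBP 2a was read by imaging analyzer.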

Pseudomonas aeruginosa [22] = experiment: Antibacterial activity against meropenem-resistant Pseudomonas aeruginosa clinical isolates by broth microdilution method; type: functional
Summary of the method: (§6)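 Standard broth microdilution in cation-adjusted Mueller-Hinton broth (25 mg Ca2+ and 12.5 mg Mg2+ per liter), inoculum 4×10^5 CFU/ml. MIC is the lowest concentration completely inhibiting […] growth in wells. […] P. aeruginosa ATCC 27853 serves as QC strain.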

MecA [23] = biological target: T1, MecA; experiment: Binding affinity to PBP2a in methicillin-resistant Staphylococcus aureus 12386-1 by [14C]benzylpenicillin labelled competitive assay; summary of the method: as §5
Pseudomonas aeruginosa [24] = experiment: Antibacterial activity against Pseudomonas aeruginosa clinical isolates by broth microdilution method; type: functional; summary of the method: as §3
Staphylococcus aureus [25] = experiment: Antibacterial activity against methicillin-resistant Staphylococcus aureus 12386-1 expressing PBP 2a by broth microdilution method; type: functional; summary of the method: as §4
Pseudomonas aeruginosa [26] = experiment: Antibacterial activity against imipenem-resistant Pseudomonas aeruginosa clinical isolates by broth microdilution method; type: functional; summary of the method: as §6

Structure (SMILES)	MIC (Pseudomonas aeruginosa [1])	MIC (Pseudomonas aeruginosa [2])	MIC (Pseudomonas aeruginosa [3])	MIC (Pseudomonas aeruginosa [4])	MIC (Pseudomonas aeruginosa [5])	MIC (Pseudomonas aeruginosa [6])	MIC (Pseudomonas aeruginosa [7])	Ratio (Pseudomonas aeruginosa [8])	MIC (Pseudomonas aeruginosa [9])	MIC (Pseudomonas aeruginosa [10])	Ratio (Pseudomonas aeruginosa [11])	Ratio (Pseudomonas aeruginosa [12])	Ratio (Pseudomonas aeruginosa [13])	Ratio (Pseudomonas aeruginosa [14])	Ratio (Pseudomonas aeruginosa [15])	Ratio (Pseudomonas aeruginosa [16])	MIC (Pseudomonas aeruginosa [17])	Ratio (Pseudomonas aeruginosa [18])	MIC (Staphylococcus aureus [19])	MIC50 (Staphylococcus aureus [20])	other results
C[C@H]1COc2c(N3CCN(C)CC3)c(F)cc3c(=O)c(C(=O)O)cn1c23.C[C@H]1COc2c(N3CCN(C)CC3)c(F)cc3c(=O)c(C(=O)O)cn1c23.O [LEVOFLOXACIN]	0.5 µg/mL	0.25 µg/mL	0.5 µg/mL	8 µg/mL	8 µg/mL	0.5 µg/mL	0.25 µg/mL														
CC(C)(O/N=C(\C(=O)N[C@@H]1C(=O)N2C(C(=O)[O-])=C(C[n+]3ccccc3)CS[C@H]12)c1csc(N)n1)C(=O)O [CEFTAZIDIME]	2 µg/mL (≈ 3.66 µM)	128 µg/mL (≈ 234 µM)	2 µg/mL (≈ 3.66 µM)	1 µg/mL (≈ 1.83 µM)	1 µg/mL (≈ 1.83 µM)	2 µg/mL (≈ 3.66 µM)	128 µg/mL (≈ 234 µM)	64	128 µg/mL (≈ 234 µM)	8 µg/mL (≈ 14.6 µM)	4	1	64	0.5	64	4	8 µg/mL (≈ 14.6 µM)	0.5			
C[C@@H](O)[C@H]1C(=O)N2C(C(=O)O)=C(S[C@@H]3CN[C@H](C(=O)N(C)C)C3)[C@H](C)[C@H]12 [MEROPENEM]	0.5 µg/mL (≈ 1.3 µM)	1 µg/mL (≈ 2.61 µM)	4 µg/mL (≈ 10.4 µM)	1 µg/mL (≈ 2.61 µM)	0.5 µg/mL (≈ 1.3 µM)	0.5 µg/mL (≈ 1.3 µM)	16 µg/mL (≈ 41.7 µM)	32	2 µg/mL (≈ 5.22 µM)	16 µg/mL (≈ 41.7 µM)	32	8	2	2	4	4	2 µg/mL (≈ 5.22 µM)	1	32 µg/mL (≈ 83.4 µM)	8 µg/mL (≈ 20.9 µM)	MIC90 (Staphylococcus aureus [20]): 32 µg/mL (≈ 83.4 µM); IC50 (MecA [21]): 339 µM; MIC (Pseudomonas aeruginosa [22]): ≥ 16 µg/mL; IC50 (MecA [23]): 138 µM; MIC50 (Pseudomonas aeruginosa [24]): 1 µg/mL (≈ 2.61 µM); MIC90 (Pseudomonas aeruginosa [24]): 16 µg/mL (≈ 41.7 µM); MIC (Staphylococcus aureus [25]): 16 µg/mL (≈ 41.7 µM)
C[C@@H](O)[C@H]1C(=O)N2C(C(=O)O)=C(SCCNC=N)C[C@H]12 [IMIPENEM ANHYDROUS]	1 µg/mL (≈ 3.34 µM)	1 µg/mL (≈ 3.34 µM)	16 µg/mL (≈ 53.4 µM)	4 µg/mL (≈ 13.4 µM)	0.5 µg/mL (≈ 1.67 µM)	1 µg/mL (≈ 3.34 µM)	32 µg/mL (≈ 107 µM)		1 µg/mL (≈ 3.34 µM)	8 µg/mL (≈ 26.7 µM)							1 µg/mL (≈ 3.34 µM)		32 µg/mL (≈ 107 µM)	4 µg/mL (≈ 13.4 µM)	MIC90 (Staphylococcus aureus [20]): > 32 µg/mL; IC50 (MecA [21]): 568 µM; IC50 (MecA [23]): 254 µM; MIC (Pseudomonas aeruginosa [26]): ≥ 16 µg/mL; MIC50 (Pseudomonas aeruginosa [24]): 2 µg/mL (≈ 6.68 µM); MIC90 (Pseudomonas aeruginosa [24]): 32 µg/mL (≈ 107 µM); MIC (Staphylococcus aureus [25]): 16 µg/mL (≈ 53.4 µM)
NCC[C@H](O)C(=O)N[C@@H]1C[C@H](N)[C@@H](O[C@H]2O[C@H](CN)[C@@H](O)[C@H](O)[C@H]2O)[C@H](O)[C@H]1O[C@H]1O[C@H](CO)[C@@H](O)[C@H](N)[C@H]1O [AMIKACIN]	4 µg/mL (≈ 6.83 µM)	8 µg/mL (≈ 13.7 µM)	4 µg/mL (≈ 6.83 µM)	2 µg/mL (≈ 3.42 µM)	0.5 µg/mL (≈ 0.854 µM)	4 µg/mL (≈ 6.83 µM)	8 µg/mL (≈ 13.7 µM)	2	8 µg/mL (≈ 13.7 µM)	4 µg/mL (≈ 6.83 µM)	1	1	2	0.5	2	1	4 µg/mL (≈ 6.83 µM)	0.125			
C[C@@H](O)[C@H]1C(=O)N2C(C(=O)O)=C(S[C@H]3C[C@@H](C(=O)N4CC[C@H](NC(=O)CNC(=N)N)C4)N(C)C3)[C@H](C)[C@H]12 [TOMOPENEM]	0.25 µg/mL (≈ 0.465 µM)	0.5 µg/mL (≈ 0.93 µM)	1 µg/mL (≈ 1.86 µM)	0.5 µg/mL (≈ 0.93 µM)	0.25 µg/mL (≈ 0.465 µM)	0.25 µg/mL (≈ 0.465 µM)	8 µg/mL (≈ 14.9 µM)	32	1 µg/mL (≈ 1.86 µM)	2 µg/mL (≈ 3.72 µM)	8	4	2	2	4	2	0.5 µg/mL (≈ 0.93 µM)	1	8 µg/mL (≈ 14.9 µM)	4 µg/mL (≈ 7.44 µM)	MIC90 (Staphylococcus aureus [20]): 8 µg/mL (≈ 14.9 µM); IC50 (MecA [21]): 9.86 µM; IC50 (MecA [23]): 5.39 µM; MIC50 (Pseudomonas aeruginosa [24]): 0.5 µg/mL (≈ 0.93 µM); MIC90 (Pseudomonas aeruginosa [24]): 4 µg/mL (≈ 7.44 µM); MIC (Staphylococcus aureus [25]): 8 µg/mL (≈ 14.9 µM)
